Data published in ChEMBL document CHEMBL1139007 (J Med Chem, 2006).

How the values were obtained:
[1] = molecular target: T1, C-C chemokine receptor type 5 (Homo sapiens, UniProt P51681); experiment: Inhibition of replication of R5 HIV1 Ba-L in MOLT4/CCR5 cells; assay type: functional, cell-based; conditions: Human immunodeficiency virus 1, MOLT-4
Target sequence in this assay (P51681 whole entry, looked up): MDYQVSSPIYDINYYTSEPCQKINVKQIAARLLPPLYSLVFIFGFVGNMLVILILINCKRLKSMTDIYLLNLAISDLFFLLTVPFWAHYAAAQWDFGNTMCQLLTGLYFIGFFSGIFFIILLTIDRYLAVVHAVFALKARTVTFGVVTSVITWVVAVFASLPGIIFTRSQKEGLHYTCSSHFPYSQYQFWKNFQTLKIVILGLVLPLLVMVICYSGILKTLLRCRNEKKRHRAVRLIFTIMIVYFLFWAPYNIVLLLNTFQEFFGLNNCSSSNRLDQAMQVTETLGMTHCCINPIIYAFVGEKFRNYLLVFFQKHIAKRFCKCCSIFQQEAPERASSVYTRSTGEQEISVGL

[2] = molecular target: T1, C-C chemokine receptor type 5; experiment: Displacement of [125I]RANTES from CCR5 expressed in CHO cells; assay type: cell-based
Target sequence in this assay (P51681 whole entry): as the sequence (P51681 whole entry, looked up) above

[3] = molecular target: T1, C-C chemokine receptor type 5; conditions: Human immunodeficiency virus 1; Ba-L; MOLT-4; 5 nM
Target sequence in this assay (P51681 whole entry, looked up): as above

[4] = Half life in cynomolgus monkey plasma at 1 mg/kg, iv; assay type: ADME, organism-based, Macaca fascicularis; parameters: dose 1 mg/kg, route intravenous
Summary of the method: (§1)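 Blood was drawn at set times (rat tail vein, dog cephalic vein, monkey femoral vein) and spun to plasma. Plasma was run on C8 HPLC, 1-min fractions counted by liquid scintillation.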

[5] = Plasma concentration in Sprague-Dawley rat after 5 min at 1 mg/kg, iv; assay type: ADME, organism-based; parameters: dose 1 mg/kg, route intravenous; summary of the method: as §1
[6] = Tmax in cynomolgus monkey plasma at 3 mg/kg, po; assay type: ADME, organism-based, Macaca fascicularis; parameters: dose 3 mg/kg, route oral
[7] = Tmax in Beagle dog plasma at 3 mg/kg, po; assay type: ADME, organism-based, Canis lupus familiaris; parameters: dose 3 mg/kg, route oral
[8] = molecular target: T2, C-C chemokine receptor type 3 (Homo sapiens, UniProt P51677); experiment: Displacement of [125I]eotaxin from CCR3 expressed in CHO cells; assay type: cell-based
T2 sequence (P51677 whole entry): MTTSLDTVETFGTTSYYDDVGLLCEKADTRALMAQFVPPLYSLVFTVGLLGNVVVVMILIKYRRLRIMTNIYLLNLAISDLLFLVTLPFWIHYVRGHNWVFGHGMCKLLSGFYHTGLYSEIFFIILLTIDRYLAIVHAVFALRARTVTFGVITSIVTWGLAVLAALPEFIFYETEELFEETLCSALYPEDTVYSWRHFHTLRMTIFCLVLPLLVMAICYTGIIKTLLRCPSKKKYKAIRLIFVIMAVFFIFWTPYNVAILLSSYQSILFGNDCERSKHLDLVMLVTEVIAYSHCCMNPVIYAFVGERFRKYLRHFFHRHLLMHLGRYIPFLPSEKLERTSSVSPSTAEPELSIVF
Summary of the method: (§2)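 CHO cells stably expressing the named chemokine receptor were incubated with the [125I]-labelled ligand (RANTES for CCR5 and CCR1, eotaxin for CCR3, TARC for CCR4) and varying compound concentrations. IC50 for inhibition of ligand binding is the mean of triplicate measurements.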

[9] = Plasma concentration in cynomolgus monkey after 5 min at 1 mg/kg, iv; assay type: ADME, organism-based, Macaca fascicularis; parameters: dose 1 mg/kg, route intravenous; summary of the method: as §1
[10] = AUC (0-24h) in Sprague-Dawley rat at 3 mg/kg, po; assay type: ADME, organism-based; parameters: time < 24 hr, dose 3 mg/kg, route oral; conditions: plasma
[11] = molecular target: T3, C-C chemokine receptor type 4 (Homo sapiens, UniProt P51679); experiment: Displacement of [125I]TARC from CCR4 expressed in CHO cells; assay type: cell-based; summary of the method: as §2
T3 sequence (P51679 whole entry): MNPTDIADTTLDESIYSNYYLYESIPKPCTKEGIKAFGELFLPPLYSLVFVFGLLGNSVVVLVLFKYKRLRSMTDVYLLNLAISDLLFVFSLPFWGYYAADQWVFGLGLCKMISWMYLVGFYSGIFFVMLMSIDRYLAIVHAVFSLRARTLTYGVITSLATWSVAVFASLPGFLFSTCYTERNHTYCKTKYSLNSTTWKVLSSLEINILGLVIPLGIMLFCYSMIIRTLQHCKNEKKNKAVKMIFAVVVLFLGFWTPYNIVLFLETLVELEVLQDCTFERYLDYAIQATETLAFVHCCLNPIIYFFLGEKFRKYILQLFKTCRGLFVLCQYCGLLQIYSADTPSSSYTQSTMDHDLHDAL

[12] = molecular target: T4, C-C chemokine receptor type 1 (Homo sapiens, UniProt P32246); experiment: Displacement of [125I]RANTES from CCR1 expressed in CHO cells; assay type: cell-based; summary of the method: as §2
T4 sequence (P32246 whole entry): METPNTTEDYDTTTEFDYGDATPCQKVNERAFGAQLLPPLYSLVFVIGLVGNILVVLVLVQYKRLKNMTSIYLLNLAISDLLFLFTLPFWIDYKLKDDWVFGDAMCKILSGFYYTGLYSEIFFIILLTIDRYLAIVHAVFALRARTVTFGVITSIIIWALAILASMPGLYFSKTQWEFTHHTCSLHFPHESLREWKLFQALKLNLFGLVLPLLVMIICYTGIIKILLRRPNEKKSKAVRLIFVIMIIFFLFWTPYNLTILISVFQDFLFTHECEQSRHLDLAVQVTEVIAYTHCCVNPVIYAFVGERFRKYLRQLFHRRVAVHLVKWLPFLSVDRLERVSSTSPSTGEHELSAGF

[13] = AUC (0-24h) in cynomolgus monkey at 1 mg/kg, iv; assay type: ADME, organism-based, Macaca fascicularis; parameters: time < 24 hr, dose 1 mg/kg, route intravenous; conditions: plasma; summary of the method: as §1
[14] = Bioavailability in Sprague-Dawley rat at 3 mg/kg, po; assay type: ADME, organism-based; conditions: in vivo
[15] = molecular target: T5, C-C chemokine receptor type 7 (Homo sapiens, UniProt P32248); experiment: Displacement of [125I]MIP-3beta from CCR7 expressed in CHO cells; assay type: cell-based
T5 sequence (P32248 whole entry): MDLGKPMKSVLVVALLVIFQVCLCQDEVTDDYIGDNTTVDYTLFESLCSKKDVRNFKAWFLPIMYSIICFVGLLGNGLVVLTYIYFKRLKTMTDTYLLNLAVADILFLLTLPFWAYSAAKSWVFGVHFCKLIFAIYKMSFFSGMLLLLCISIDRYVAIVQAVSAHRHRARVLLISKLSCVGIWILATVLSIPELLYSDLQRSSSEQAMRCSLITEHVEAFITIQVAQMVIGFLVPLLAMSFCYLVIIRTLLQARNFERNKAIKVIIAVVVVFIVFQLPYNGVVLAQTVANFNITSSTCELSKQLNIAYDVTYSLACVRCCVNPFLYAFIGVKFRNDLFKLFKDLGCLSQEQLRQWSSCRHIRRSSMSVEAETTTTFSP
Summary of the method: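 CHO cells stably expressing CCR7, run in the same way as the CCR5 binding assay. Binding of [¹²⁵I]-MIP-3β was measured across a range of test compound concentrations. IC50 is the concentration that inhibits ligand binding by 50%, reported as the mean of triplicate measurements.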

[16] = system: Human immunodeficiency virus 1; experiment: Inhibition of replication of R5 HIV1 CTV in PMBC; assay type: functional, organism-based; conditions: Human immunodeficiency virus 1, CTV
Summary of the method: (§3)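 PHA-stimulated PBMCs infected with clinical isolate (11-55 ng p24 per 4 × 10⁶ cells) for 4 h, washed to remove unadsorbed virus, then seeded at 2 × 10⁵ cells/well with a range of compound concentrations. On day 4 cells were split 1:2 into medium with the same compound level. IC50/IC90 for inhibition of replication; triplicate, repeated 3 or 4 times with PBMCs from different donors; means reported.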

[17] = Cmax in Beagle dog plasma at 3 mg/kg, po; assay type: ADME, organism-based, Canis lupus familiaris; parameters: dose 3 mg/kg, route oral
[18] = Bioavailability in Beagle dog at 3 mg/kg, po; assay type: ADME, organism-based, Canis lupus familiaris; conditions: in vivo
[19] = Plasma concentration in Beagle dog after 5 min at 1 mg/kg, iv; assay type: ADME, organism-based, Canis lupus familiaris; parameters: dose 1 mg/kg, route intravenous; summary of the method: as §1
[20] = Half life in Beagle dog plasma at 1 mg/kg, iv; assay type: ADME, organism-based, Canis lupus familiaris; parameters: dose 1 mg/kg, route intravenous; summary of the method: as §1
[21] = AUC (0-24h) in Sprague-Dawley rat at 1 mg/kg, iv; assay type: ADME, organism-based; parameters: time < 24 hr, dose 1 mg/kg, route intravenous; conditions: plasma; summary of the method: as §1
[22] = Bioavailability in cynomolgus monkey at 3 mg/kg, po; assay type: ADME, organism-based, Macaca fascicularis; conditions: in vivo
[23] = Half life in Sprague-Dawley rat plasma at 1 mg/kg, iv; assay type: ADME, organism-based; parameters: dose 1 mg/kg, route intravenous; summary of the method: as §1
[24] = system: Human immunodeficiency virus 1; experiment: Inhibition of replication of R5 HIV1 HNK in PMBC; assay type: functional, organism-based; conditions: Human immunodeficiency virus 1, HNK; summary of the method: as §3
[25] = system: Human immunodeficiency virus 1; experiment: Inhibition of replication of R5 HIV1 HTN in PMBC; assay type: functional, organism-based; conditions: Human immunodeficiency virus 1, HTN; summary of the method: as §3
[26] = Cmax in Sprague-Dawley rat plasma at 3 mg/kg, po; assay type: ADME, organism-based; parameters: dose 3 mg/kg, route oral
[27] = Tmax in Sprague-Dawley rat plasma at 3 mg/kg, po; assay type: ADME, organism-based; parameters: dose 3 mg/kg, route oral
[28] = AUC (0-24h) in Beagle dog at 1 mg/kg, iv; assay type: ADME, organism-based, Canis lupus familiaris; parameters: time < 24 hr, dose 1 mg/kg, route intravenous; conditions: plasma; summary of the method: as §1
[29] = system: Human immunodeficiency virus 1; experiment: Inhibition of replication of R5 HIV1 HKW in PMBC; assay type: functional, organism-based; conditions: Human immunodeficiency virus 1, HKW; summary of the method: as §3
[30] = Cmax in cynomolgus monkey plasma at 3 mg/kg, po; assay type: ADME, organism-based, Macaca fascicularis; parameters: dose 3 mg/kg, route oral
[31] = system: Human immunodeficiency virus 1; experiment: Inhibition of replication of R5 HIV1 KK in PMBC; assay type: functional, organism-based; conditions: Human immunodeficiency virus 1, KK; summary of the method: as §3
[32] = AUC (0-24h) in Beagle dog at 3 mg/kg, po; assay type: ADME, organism-based, Canis lupus familiaris; parameters: time < 24 hr, dose 3 mg/kg, route oral; conditions: plasma
[33] = AUC (0-24h) in cynomolgus monkey at 3 mg/kg, po; assay type: ADME, organism-based, Macaca fascicularis; parameters: time < 24 hr, dose 3 mg/kg, route oral; conditions: plasma
[34] = system: Human immunodeficiency virus 1; experiment: Inhibition of replication of R5 HIV1 HHA in PMBC; assay type: functional, organism-based; conditions: Human immunodeficiency virus 1, HHA; summary of the method: as §3

## CCCCOCCOc1ccc(-c2ccc3c(c2)C=C(C(=O)Nc2ccc([S+]([O-])Cc4cncn4CCC)cc2)CCN3CC(C)C)cc1 (configuration not stated)
[1]
  IC90: 860 nM
[2]
  IC50: 1.9 nM

## CCCCOCCOc1ccc(-c2ccc3c(c2)/C=C(/C(=O)Nc2ccc([S@@+]([O-])Cc4cncn4CCC)cc2)CCCCCN3CC(C)C)cc1
[2]
  IC50: 67 nM

## CCCCOCCOc1ccc(-c2ccc3c(c2)/C=C(/C(=O)Nc2ccc([S@@+]([O-])Cc4cncn4CCC)cc2)CCCN3CCC)cc1
[3]
  inhibition: 72%
[2]
  IC50: 1.7 nM

## CCCCOCCOc1ccc(-c2ccc3c(c2)/C=C(/C(=O)Nc2ccc([S@@+]([O-])Cc4nncn4CCC)cc2)CCCN3CC(C)C)cc1
[1]
  IC90: 10 nM
[2]
  IC50: 2.4 nM

## CCCCOCCOc1ccc(-c2ccc3c(c2)/C=C(/C(=O)Nc2ccc([S@@+]([O-])Cc4cncn4CCC)cc2)CCCN3Cc2cnn(C)c2)cc1
[1]
  IC90: 11 nM
[2]
  IC50: 1.7 nM

## CCCCOCCOc1ccc(-c2ccc3c(c2)/C=C(/C(=O)Nc2ccc([S@@+]([O-])Cc4nncn4CCC)cc2)CCCN3CCC)cc1
[2]
  IC50: 2.2 nM

## CCCCOCCOc1ccc(-c2ccc3c(c2)/C=C(/C(=O)Nc2ccc([S@@+]([O-])Cc4cncn4CCC)cc2)CCCCN3CC(C)C)cc1
[1]
  IC90: 19 nM
[2]
  IC50: 6.8 nM

## CCCCOCCOc1ccc(-c2ccc3c(c2)/C=C(/C(=O)Nc2ccc([S@@+]([O-])Cc4cncn4CCC)cc2)CCCCCN3CCC)cc1
[2]
  IC50: 25 nM

## CCCCOCCOc1ccc(-c2ccc3c(c2)/C=C(/C(=O)Nc2ccc([S@@+]([O-])Cc4cncn4CCC)cc2)CCCCN3CCC)cc1
[2]
  IC50: 4.7 nM

## CCCCOCCOc1ccc(-c2ccc3c(c2)/C=C(/C(=O)Nc2ccc([S@@+]([O-])Cc4cncn4CCC)cc2)CCCN3CC(C)C)cc1.CS(=O)(=O)O [CENICRIVIROC MESYLATE]
[4]
  half-life: 6.09 h
[5]
  concentration at 5 min: 8020 ng/mL
[6]
  Tmax: 2 h
[7]
  Tmax: 2.7 h
[1]
  IC90: 0.81 nM
[8]
  IC50: 2400 nM
[9]
  concentration at 5 min: 3110 ng/mL
[10]
  AUC(0-t) at 24 h: 2320 ng·h/mL
[11]
  IC50: 1100 nM
[12]
  IC50: > 10000 nM
[13]
  AUC(0-t) at 24 h: 1450 ng·h/mL
[14]
  bioavailability: 10.2%
[15]
  IC50: > 10000 nM
[16]
  IC50: 0.07 nM
  IC90: 0.31 nM
[17]
  Cmax: 570 ng/mL
[18]
  bioavailability: 88.5%
[19]
  concentration at 5 min: 2320 ng/mL
[20]
  half-life: 5.04 h
[21]
  AUC(0-t) at 24 h: 7610 ng·h/mL
[22]
  bioavailability: 15.6%
[23]
  half-life: 4.85 h
[24]
  IC50: 0.087 nM
  IC90: 0.36 nM
[25]
  IC50: 0.089 nM
  IC90: 0.32 nM
[26]
  Cmax: 485 ng/mL
[27]
  Tmax: 1.3 h
[28]
  AUC(0-t) at 24 h: 2310 ng·h/mL
[29]
  IC50: 0.049 nM
  IC90: 0.16 nM
[30]
  Cmax: 116 ng/mL
[31]
  IC50: 0.043 nM
  IC90: 0.19 nM
[32]
  AUC(0-t) at 24 h: 6010 ng·h/mL
[33]
  AUC(0-t) at 24 h: 670 ng·h/mL
[34]
  IC50: 0.024 nM
  IC90: 0.13 nM
